Experimental data: ChEMBL document CHEMBL1765005, “Small molecule antagonists of the urokinase (uPA): urokinase receptor (uPAR) interaction with high reported potencies show only weak effects in cell-based competition assays employing the native uPAR ligand” (Bioorg Med Chem, 2011)
The source made the active and inactive calls. The calls are words filed in the database; no cut-off is given here. Residues, ends and D or L forms follow the SMILES beside them.

Key:
Assay type in all cases: cell-based
[1] = biological target: T1, Urokinase-type plasminogen activator/surface receptor (Homo sapiens, UniProt P00749+Q03405); experiment: Inhibition of [125I]-labelled urokinase-type plasminogen activator binding to uPAR in human DU-145 cells by radioligand competition binding assay
[2] = biological target: T1, Urokinase-type plasminogen activator/surface receptor; experiment: Inhibition of high molecular weight fluorescent labelled urokinase-type plasminogen activator binding to uPAR in PMA-stimulated human U937 cells at 100 uM preincubated for 30 mins by flow cytometry; details: U-937
Procedure, shortened: (§1)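 U-937 cells were stimulated with 100 nM PMA (final) for 7–8 h at 37 °C, then resuspended at 1 × 10⁶ cells/mL in cold PBS (1 mM CaCl₂, MgCl₂) with 0.1% BSA, pH 7.4. Cells were pre-incubated with antagonist on ice for 30 min, then given 40 nM Alexa-488-HMW-uPA. After washing, cell fluorescence was read by dual-colour flow cytometry as % of the no-compound control; mean ± SD, n = 3.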

[3] = biological target: T1, Urokinase-type plasminogen activator/surface receptor; experiment: Inhibition of high molecular weight fluorescent labelled urokinase-type plasminogen activator binding to uPAR in PMA-stimulated human U937 cells at 10 uM preincubated for 30 mins by flow cytometry; details: U-937; procedure, shortened: as §1
[4] = biological target: T1, Urokinase-type plasminogen activator/surface receptor; experiment: Inhibition of high molecular weight fluorescent labelled urokinase-type plasminogen activator binding to uPAR in PMA-stimulated human U937 cells at 10 nM preincubated for 30 mins by flow cytometry; details: U-937; procedure, shortened: as §1
[5] = biological target: T1, Urokinase-type plasminogen activator/surface receptor; experiment: Inhibition of high molecular weight fluorescent labelled urokinase-type plasminogen activator binding to uPAR in PMA-stimulated human U937 cells at 100 nM preincubated for 30 mins by flow cytometry; details: U-937; procedure, shortened: as §1

| IC50 [1] [nM] | inhibition [2] | inhibition [3] | inhibition [4] [%] | inhibition [5] [%] | SMILES |
| --- | --- | --- | --- | --- | --- |
| 0.8 | inactive | inactive |  |  | CC(=O)N[C@@H](Cc1c[nH]c2ccccc12)C(=O)Nc1cccc(-c2ccc(C(=O)N[C@@H](Cc3ccccc3)C(=O)O)cc2)c1 |
|  |  |  | 80 | 90 | N=C(N)NCCC[C@H](NC(=O)CNC(=O)[C@@H](N)CCC(=O)O)C(=O)CCl (HELM PEPTIDE1{E.G.R.[ClC[*:1]]}$$$$V2.0) |
|  | 50% | 60% |  |  | C#CCNCC(=O)N(CC(=O)N(CC(N)=O)CC(=O)NC(c1ccc(OC)cc1)c1ccc(OC)cc1)c1ccc2ccccc2c1 |
